Tests used:
Format in all cases: functional
Settings in all cases: K-12 DH10B
Escherichia coli [1] = test: Antimicrobial activity against Escherichia coli DH10B harboring beta-lactamase KPC-2 T237F mutant by agar dilution method in presence of beta-lactamase inhibitor Tazobactam
Summary of the method: (§1)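 LB agar dilution MICs by CLSI criteria, inoculated with a Steers replicator. […] Strains were E. coli DH10B with or without pBC SK(+) carrying wild-type blaKPC-2 or a position 237 variant.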

Escherichia coli [2] = test: Antimicrobial activity against Escherichia coli DH10B harboring beta-lactamase KPC-2 T237P mutant by agar dilution method in presence of beta-lactamase inhibitor Tazobactam; summary of the method: as §1
Escherichia coli [3] = test: Antimicrobial activity against Escherichia coli DH10B harboring beta-lactamase KPC-2 T237C mutant by agar dilution method in presence of beta-lactamase inhibitor Tazobactam; summary of the method: as §1
Escherichia coli [4] = test: Antimicrobial activity against Escherichia coli DH10B harboring beta-lactamase KPC-2 T237E mutant by agar dilution method in presence of beta-lactamase inhibitor Tazobactam; summary of the method: as §1
Escherichia coli [5] = test: Antimicrobial activity against Escherichia coli DH10B harboring beta-lactamase KPC-2 T237W mutant by agar dilution method in presence of beta-lactamase inhibitor Tazobactam; summary of the method: as §1
Escherichia coli [6] = test: Antimicrobial activity against Escherichia coli DH10B harboring beta-lactamase KPC-2 T237K mutant by agar dilution method in presence of beta-lactamase inhibitor Tazobactam; summary of the method: as §1
Escherichia coli [7] = test: Antimicrobial activity against Escherichia coli DH10B harboring beta-lactamase KPC-2 T237G mutant by agar dilution method in presence of beta-lactamase inhibitor Tazobactam; summary of the method: as §1
Escherichia coli [8] = test: Antimicrobial activity against Escherichia coli DH10B harboring beta-lactamase KPC-2 T237Q mutant by agar dilution method in presence of beta-lactamase inhibitor Tazobactam; summary of the method: as §1
Escherichia coli [9] = test: Antimicrobial activity against Escherichia coli DH10B harboring plasmid […] by agar dilution method in presence of beta-lactamase inhibitor Tazobactam
Summary of the method: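 LB agar dilution MIC following CLSI criteria, inoculated with a Steers replicator. Tested as piperacillin-tazobactam at a fixed 8:1 ratio.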

Escherichia coli [10] = test: Antimicrobial activity against Escherichia coli DH10B harboring beta-lactamase KPC-2 T237V mutant by agar dilution method in presence of beta-lactamase inhibitor Tazobactam; summary of the method: as §1
Escherichia coli [11] = test: Antimicrobial activity against Escherichia coli DH10B harboring beta-lactamase KPC-2 T237R mutant by agar dilution method in presence of beta-lactamase inhibitor Tazobactam; summary of the method: as §1
Escherichia coli [12] = test: Antimicrobial activity against Escherichia coli DH10B harboring beta-lactamase KPC-2 T237S mutant by agar dilution method in presence of beta-lactamase inhibitor Sulbactam
Summary of the method: (§2)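 LB agar dilution MICs by CLSI criteria, applied with a Steers replicator. […] Hosts were E. coli DH10B carrying pBC SK(+) with wild-type blaKPC-2 or a position 237 variant.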

Escherichia coli [13] = test: Antimicrobial activity against Escherichia coli DH10B harboring beta-lactamase KPC-2 T237C mutant by agar dilution method in presence of beta-lactamase inhibitor clavulanic acid
Summary of the method: (§3)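 LB agar dilution MICs per CLSI criteria, inoculated with a Steers replicator. […] Strains: E. coli DH10B alone, DH10B carrying empty pBC SK(+), or DH10B carrying pBC SK(+)-blaKPC-2 position 237 variants made by site-saturation mutagenesis and confirmed by sequencing. Plasmid selection used 20 mg/liter chloramphenicol.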

Escherichia coli [14] = test: Antimicrobial activity against Escherichia coli DH10B harboring beta-lactamase KPC-2 T237H mutant by agar dilution method in presence of beta-lactamase inhibitor clavulanic acid; summary of the method: as §2
Escherichia coli [15] = test: Antimicrobial activity against Escherichia coli DH10B harboring beta-lactamase KPC-2 T237E mutant by agar dilution method in presence of beta-lactamase inhibitor Sulbactam; summary of the method: as §2
Escherichia coli [16] = test: Antimicrobial activity against Escherichia coli DH10B harboring beta-lactamase KPC-2 T237R mutant by agar dilution method in presence of beta-lactamase inhibitor clavulanic acid; summary of the method: as §3
Escherichia coli [17] = test: Antimicrobial activity against Escherichia coli DH10B harboring beta-lactamase KPC-2 T237Q mutant by agar dilution method in presence of beta-lactamase inhibitor clavulanic acid; summary of the method: as §2
Escherichia coli [18] = test: Antimicrobial activity against Escherichia coli DH10B harboring beta-lactamase KPC-2 T237C mutant by agar dilution method in presence of beta-lactamase inhibitor Sulbactam; summary of the method: as §3
Escherichia coli [19] = test: Antimicrobial activity against Escherichia coli DH10B harboring beta-lactamase KPC-2 T237D mutant by agar dilution method in presence of beta-lactamase inhibitor clavulanic acid; summary of the method: as §2
Escherichia coli [20] = test: Antimicrobial activity against Escherichia coli DH10B by agar dilution method in presence of beta-lactamase inhibitor Sulbactam; summary of the method: as §3
Escherichia coli [21] = test: Antimicrobial activity against Escherichia coli DH10B harboring beta-lactamase KPC-2 T237W mutant by agar dilution method in presence of beta-lactamase inhibitor Sulbactam; summary of the method: as §2
Escherichia coli [22] = test: Antimicrobial activity against Escherichia coli DH10B harboring beta-lactamase KPC-2 T237I mutant by agar dilution method in presence of beta-lactamase inhibitor clavulanic acid; summary of the method: as §2
Escherichia coli [23] = test: Antimicrobial activity against Escherichia coli DH10B harboring beta-lactamase KPC-2 T237N mutant by agar dilution method in presence of beta-lactamase inhibitor Sulbactam; summary of the method: as §2
Escherichia coli [24] = test: Antimicrobial activity against Escherichia coli DH10B harboring beta-lactamase KPC-2 T237A mutant by agar dilution method in presence of beta-lactamase inhibitor clavulanic acid; summary of the method: as §2
Escherichia coli [25] = test: Antimicrobial activity against Escherichia coli DH10B harboring plasmid pBR322-catI carrying beta-lactamase KPC-2 by agar dilution method in presence of beta-lactamase inhibitor clavulanic acid
Escherichia coli [26] = test: Antimicrobial activity against Escherichia coli DH10B harboring plasmid pBC SK(+) carrying wild type beta-lactamase KPC-2 by agar dilution method in presence of beta-lactamase inhibitor clavulanic acid; summary of the method: as §2
Escherichia coli [27] = test: Antimicrobial activity against Escherichia coli DH10B harboring plasmid […] by agar dilution method in presence of beta-lactamase inhibitor Sulbactam; summary of the method: as §3
Escherichia coli [28] = test: Antimicrobial activity against Escherichia coli DH10B by agar dilution method in presence of beta-lactamase inhibitor clavulanic acid; summary of the method: as §3
Escherichia coli [29] = test: Antimicrobial activity against Escherichia coli DH10B harboring beta-lactamase KPC-2 T237K mutant by agar dilution method in presence of beta-lactamase inhibitor Sulbactam; summary of the method: as §2

For CCN1CCN(C(=O)N[C@@H](C(=O)N[C@@H]2C(=O)N3[C@@H]2SC(C)(C)[C@@H]3C(=O)O)c2ccccc2)C(=O)C1=O [PIPERACILLIN], the MIC (Escherichia coli [1]) was 0.5 µg/mL, the MIC (Escherichia coli [2]) was 0.5 µg/mL and the MIC (Escherichia coli [3]) was 0.5 µg/mL. It also gave an MIC (Escherichia coli [4]) of 0.5 µg/mL, an MIC (Escherichia coli [5]) of 1 µg/mL and an MIC (Escherichia coli [6]) of 0.5 µg/mL. It also gave an MIC (Escherichia coli [7]) of 1 µg/mL, an MIC (Escherichia coli [8]) of 4 µg/mL and an MIC (Escherichia coli [9]) of 0.5 µg/mL. The MIC (Escherichia coli [10]) was 2 µg/mL and the MIC (Escherichia coli [11]) was 0.5 µg/mL.

In the case of CC1(C)S[C@@H]2[C@H](NC(=O)[C@H](N)c3ccccc3)C(=O)N2[C@H]1C(=O)O [AMPICILLIN], the MIC (Escherichia coli [12]) is reported as 128 µg/mL, the MIC (Escherichia coli [13]) is reported as 1 µg/mL and the MIC (Escherichia coli [14]) is reported as 4 µg/mL. It also gave an MIC (Escherichia coli [15]) of 8 µg/mL, an MIC (Escherichia coli [16]) of 1 µg/mL and an MIC (Escherichia coli [17]) of 8 µg/mL. It also gave an MIC (Escherichia coli [18]) of 1 µg/mL, an MIC (Escherichia coli [19]) of 8 µg/mL and an MIC (Escherichia coli [20]) of 1 µg/mL. For the same molecule, the MIC (Escherichia coli [21]) was 8 µg/mL, the MIC (Escherichia coli [22]) was 8 µg/mL and the MIC (Escherichia coli [23]) was 8 µg/mL. For the same molecule, the MIC (Escherichia coli [24]) was 8 µg/mL, the MIC (Escherichia coli [25]) was 32 µg/mL and the MIC (Escherichia coli [26]) was 4 µg/mL. It also gave an MIC (Escherichia coli [27]) of 1 µg/mL, an MIC (Escherichia coli [28]) of 1 µg/mL and an MIC (Escherichia coli [29]) of 4 µg/mL.
